Data published in ChEMBL document CHEMBL1287654, “Anticancer activity of N-bis(trifluoromethyl)alkyl-N'-(polychlorophenyl) and N'-(1,2,4-triazolyl) ureas” (2010).

Columns and labels:
Type in all cases: functional
SF-539 = test: Growth inhibition of human SF539 cells after 48 hrs by sulforhodamine B assay; details: SF-539, 48 h
How it was run: (§1)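 NCI 60-cell-line main test over a five-log dose range. GI50 is the molar concentration giving half-growth inhibition, reported as log molar. Subpanel values are median GI50 across that subpanel's lines. Where 50% inhibition was not reached within the tested interval, the highest tested concentration was used.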

[1] = Growth inhibition of human ovarian cancer cell after 48 hrs by sulforhodamine B assay; details: Cancer cell lines
How it was run: (§2)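 Subpanel median growth inhibitory concentration: the average sensitivity of each tumor-type subpanel of the NCI 60-cell-line panel, derived from per-cell-line GI50 values. GI50 values came from a five log dose range and are expressed as log molar concentration for 50% net growth inhibition.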

SK-MEL-2 = test: Growth inhibition of human SK-MEL-2 cells after 48 hrs by sulforhodamine B assay; details: SK-MEL-2, 48 h; how it was run: as §1
[2] = Growth inhibition of human prostate cancer cell after 48 hrs by sulforhodamine B assay; details: Cancer cell lines; how it was run: as §2
[3] = Growth inhibition of human CNS cancer cell after 48 hrs by sulforhodamine B assay; details: Cancer cell lines; how it was run: as §1
M14 = test: Growth inhibition of human M14 cells after 48 hrs by sulforhodamine B assay; details: M14, 48 h; how it was run: as §1
MDA-MB-435 = test: Growth inhibition of human MDA-MB-435 cells after 48 hrs by sulforhodamine B assay; details: MDA-MB-435, 48 h; how it was run: as §1
UACC-257 = test: Growth inhibition of human UACC257 cells after 48 hrs by sulforhodamine B assay; details: UACC-257, 48 h
How it was run: (§3)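 NCI 60-cell-line main screen across nine tumor types, with five log dose range per compound. GI50 is the molar concentration giving half growth inhibition, reported as the log of the molar concentration that inhibits 50% net cell growth.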

NCI/ADR-RES = test: Growth inhibition of human NCI/ADR-RES cells after 48 hrs by sulforhodamine B assay; how it was run: as §1
SK-MEL-5 = test: Growth inhibition of human SK-MEL-5 cells after 48 hrs by sulforhodamine B assay; details: SK-MEL-5, 48 h; how it was run: as §1
[4] = Growth inhibition of human colon cancer cell after 48 hrs by sulforhodamine B assay; details: Cancer cell lines; how it was run: as §2
PC-3 = test: Growth inhibition of human PC3 cells after 48 hrs by sulforhodamine B assay; details: PC-3, 48 h; how it was run: as §1
BT-549 = test: Growth inhibition of human BT549 cells after 48 hrs by sulforhodamine B assay; details: BT-549, 48 h; how it was run: as §1
K562 = test: Growth inhibition of human K562 cells after 48 hrs by sulforhodamine B assay; details: K562, 48 h; how it was run: as §1
[5] = Growth inhibition of human breast cancer cell after 48 hrs by sulforhodamine B assay; details: Cancer cell lines; how it was run: as §2
SK-OV-3 = test: Growth inhibition of human SKOV3 cells after 48 hrs by sulforhodamine B assay; details: SK-OV-3, 48 h; how it was run: as §1
[6] = Growth inhibition of human renal cancer cell after 48 hrs by sulforhodamine B assay; details: Cancer cell lines; how it was run: as §2
SF-268 [7] = test: Growth inhibition of human SF268 cells assessed as cell growth at 100 uM after 48 hrs by sulforhodamine B assay relative to control; details: SF-268, 48 h, read-out: Activity
How it was run: (§4)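 One-dose pre-test on MCF7, NCI-H460 and SF-268. Cells were inoculated and pre-incubated on a microtiter plate, then given a single 10^-4 M dose and incubated 48 h. Growth was read spectrophotometrically and expressed as percent of untreated control cells; negative values indicate cell kill.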

OVCAR-4 = test: Growth inhibition of human OVCAR4 cells after 48 hrs by sulforhodamine B assay; details: OVCAR-4, 48 h; how it was run: as §1
HOP-92 = test: Growth inhibition of human HOP92 cells after 48 hrs by sulforhodamine B assay; details: HOP-92, 48 h; how it was run: as §1
SF-268 [8] = test: Growth inhibition of human SF268 cells after 48 hrs by sulforhodamine B assay; details: SF-268, 48 h; how it was run: as §1
SN12C = test: Growth inhibition of human SN12C cells after 48 hrs by sulforhodamine B assay; how it was run: as §3
[9] = Growth inhibition of human leukemia cell after 48 hrs by sulforhodamine B assay; how it was run: as §2
[10] = Growth inhibition of human melanoma cell after 48 hrs by sulforhodamine B assay; how it was run: as §2
HOP-62 = test: Growth inhibition of human HOP62 cells after 48 hrs by sulforhodamine B assay; details: HOP-62, 48 h; how it was run: as §1
OVCAR-3 = test: Growth inhibition of human OVCAR-3 cells after 48 hrs by sulforhodamine B assay; details: OVCAR-3, 48 h; how it was run: as §1
SNB-75 = test: Growth inhibition of human SNB75 cells after 48 hrs by sulforhodamine B assay; details: SNB-75, 48 h; how it was run: as §3
SNB-19 = test: Growth inhibition of human SNB19 cells after 48 hrs by sulforhodamine B assay; details: SNB-19, 48 h; how it was run: as §3
Malme-3M = test: Growth inhibition of human MALME-3M cells after 48 hrs by sulforhodamine B assay; how it was run: as §1
A498 = test: Growth inhibition of human A498 cells after 48 hrs by sulforhodamine B assay; details: A498, 48 h; how it was run: as §1
OVCAR-5 = test: Growth inhibition of human OVCAR5 cells after 48 hrs by sulforhodamine B assay; details: OVCAR-5, 48 h; how it was run: as §1
IGROV-1 = test: Growth inhibition of human IGROV1 cells after 48 hrs by sulforhodamine B assay; details: IGROV-1, 48 h; how it was run: as §1
MCF7 [11] = test: Growth inhibition of human MCF7 cells after 48 hrs by sulforhodamine B assay; details: MCF7, 48 h; how it was run: as §1
NCI-H460 = test: Growth inhibition of human NCI-H460 cells assessed as cell growth at 100 uM after 48 hrs by sulforhodamine B assay relative to control; details: NCI-H460, 48 h, read-out: Activity; how it was run: as §4
SR = test: Growth inhibition of human SR cells after 48 hrs by sulforhodamine B assay; how it was run: as §3
SW-620 = test: Growth inhibition of human SW620 cells after 48 hrs by sulforhodamine B assay; details: SW-620, 48 h; how it was run: as §3
UO-31 = test: Growth inhibition of human UO31 cells after 48 hrs by sulforhodamine B assay; details: UO-31, 48 h; how it was run: as §3
A549 = test: Growth inhibition of human A549 cells after 48 hrs by sulforhodamine B assay; details: A549, 48 h; how it was run: as §1
MCF7 [12] = test: Growth inhibition of human MCF7 cells assessed as cell growth at 100 uM after 48 hrs by sulforhodamine B assay relative to control; details: MCF7, 48 h, read-out: Activity; how it was run: as §4
HL-60(TB) = test: Growth inhibition of human HL-60(TB) cells after 48 hrs by sulforhodamine B assay; details: HL-60, 48 h
How it was run: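 NCI 60-cell-line panel run over a five-log dose range. GI50 is reported as the log of the molar concentration giving 50% net cell-growth inhibition, from dose-response against untreated controls. Where that effect was not reached within the concentration interval, the highest tested concentration was used in the calculation.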

NCI-H226 = test: Growth inhibition of human NCI-H226 cells after 48 hrs by sulforhodamine B assay; details: NCI-H226, 48 h; how it was run: as §1
CAKI-1 = test: Growth inhibition of human Caki1 cells after 48 hrs by sulforhodamine B assay; details: CAKI-1, 48 h; how it was run: as §1
COLO 205 = test: Growth inhibition of human COLO205 cells after 48 hrs by sulforhodamine B assay; details: COLO 205, 48 h; how it was run: as §1

## CCC(NC(=O)Nc1cc(Cl)ccc1Cl)(C(F)(F)F)C(F)(F)F
SF-539
  GI50: 9.55 µM
[1]
  GI50: 5.5 µM
SK-MEL-2
  GI50: 2.19 µM
[2]
  GI50: 3.16 µM
[3]
  GI50: 4.47 µM
M14
  GI50: 5.13 µM
MDA-MB-435
  GI50: 5.13 µM
UACC-257
  GI50: 4.79 µM
NCI/ADR-RES
  GI50: 4.17 µM
SK-MEL-5
  GI50: 6.61 µM
[4]
  GI50: 4.68 µM
PC-3
  GI50: 2.19 µM
BT-549
  GI50: 10.5 µM
K562
  GI50: 3.55 µM
[5]
  GI50: 5.5 µM
SK-OV-3
  GI50: 10.7 µM
[6]
  GI50: 3.89 µM
SF-268 [7]
  growth at 100 µM: -99%
OVCAR-4
  GI50: 5.62 µM
HOP-92
  GI50: 4.68 µM
SF-268 [8]
  GI50: 4.79 µM
SN12C
  GI50: 2.82 µM
[9]
  GI50: 3.8 µM
[10]
  GI50: 5.25 µM
HOP-62
  GI50: 10.7 µM
OVCAR-3
  GI50: 3.09 µM
SNB-75
  GI50: 3.63 µM
SNB-19
  GI50: 4.68 µM
Malme-3M
  GI50: 8.13 µM
A498
  GI50: 4.17 µM
OVCAR-5
  GI50: 4.79 µM
IGROV-1
  GI50: 5.62 µM
MCF7 [11]
  GI50: 7.24 µM
NCI-H460
  growth at 100 µM: -100%
SR
  GI50: 3.39 µM
SW-620
  GI50: 5.25 µM
UO-31
  GI50: 2.63 µM
A549
  GI50: 3.47 µM
MCF7 [12]
  growth at 100 µM: -89%
HL-60(TB)
  GI50: 4.17 µM
NCI-H226
  GI50: 6.17 µM
CAKI-1
  GI50: 4.57 µM
COLO 205
  GI50: 1.82 µM
